Screening data: PubChem BioAssay, several laboratories
CHOP UPR activ = activators of apoptotic CHOP UPR arm, primary screen, cell-based, CHO-CHOP luciferase reporter, luminescence, uHTS; UPR activation; percent of tunicamycin response over DMSO baseline; activation, % at 10 µM; 330,000 compounds, 0.34% hits; AID 449763, 2010;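 active = at 10 µM dose, activation of 40% or more, normalized to positive control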;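 also: 100% = tunicamycin at 10 µg/mL and 0% = DMSO alone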
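System: CHO CHOP reporter cells. Amount: 500 cells per well. Buffer or medium: F12 medium, 10% FBS. Compound dosing: one dose, 10 µM in 0.5% DMSO. Incubation: 6 h compound exposure at 37 °C after overnight seeding. Technique: Steady-Glo luciferase luminescence. Benchmarks: tunicamycin and DMSO controls.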
Granule exo inh = LAMP-1 surface exposure blockers, TALL-104 cells – cell-based, flow cytometry, MLPCN library, primary screen; TALL-104 LAMP-1 surface exposure; cells stimulated with thapsigargin and PMA; inhibition, % at 10 µM; 360,000 compounds, 0.66% hits; AID 651702, 2012;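 active = inhibition above about 55%, limit read from the data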
UPR XBP1 act = activators of adaptive XBP1 UPR arm, primary screen, cell-based, CHO-XBP1 luciferase reporter, luminescence, uHTS | IRE1-XBP1 UPR activation; percent of tunicamycin response, DMSO as zero | activation, % at 20 µM | 330,000 compounds, 0.33% hits;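 active = versus positive control, 20 µM dose yields 30% or more activation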;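 also: 100% = tunicamycin at 10 µg/mL and 0% = DMSO only wells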
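Material: CHO-XBP1 cells stably carrying IRE1-XBP1-driven luciferase reporter | Medium: F12 with 10% serum | Compound dosing: 20 µM single concentration, DMSO 1% | Incubation: Overnight seeding at 37 °C, 6 h compound treatment at 37 °C | Detection: Steady-Glo luminescence read | Read-out basis: % activation of reporter signal versus tunicamycin and DMSO controls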
ABHD5-PLIN5 inh = ABHD5-PLIN5 interaction inhibitors, primary screen, cell lysate, split luciferase complementation, luminescence | Split G. princeps luciferase complementation, 4 h | inhibition, % at 4 µM | 360,000 compounds, 0.78% hits | AID 602281, 2012;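 active = inhibition above the mean inhibition across every tested compound plus 3 SD, cut at about 22% in these data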;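 also: 0% = DMSO only wells and the 100% control is not disclosed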
Target sequence (Q00G26 whole entry, looked up): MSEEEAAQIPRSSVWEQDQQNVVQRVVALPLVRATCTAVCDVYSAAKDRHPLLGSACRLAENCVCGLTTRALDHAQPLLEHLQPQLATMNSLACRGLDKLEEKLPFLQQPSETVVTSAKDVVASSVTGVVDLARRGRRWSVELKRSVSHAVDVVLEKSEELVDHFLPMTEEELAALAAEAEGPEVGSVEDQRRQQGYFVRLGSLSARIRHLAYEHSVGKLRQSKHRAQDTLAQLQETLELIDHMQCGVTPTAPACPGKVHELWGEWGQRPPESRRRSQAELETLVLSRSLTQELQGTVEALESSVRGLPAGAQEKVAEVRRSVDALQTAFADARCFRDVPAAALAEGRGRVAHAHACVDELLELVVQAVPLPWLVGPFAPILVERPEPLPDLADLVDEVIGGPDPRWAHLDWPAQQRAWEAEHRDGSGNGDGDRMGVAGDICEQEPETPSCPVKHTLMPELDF
Target sequence (Q8WTS1 whole entry, looked up): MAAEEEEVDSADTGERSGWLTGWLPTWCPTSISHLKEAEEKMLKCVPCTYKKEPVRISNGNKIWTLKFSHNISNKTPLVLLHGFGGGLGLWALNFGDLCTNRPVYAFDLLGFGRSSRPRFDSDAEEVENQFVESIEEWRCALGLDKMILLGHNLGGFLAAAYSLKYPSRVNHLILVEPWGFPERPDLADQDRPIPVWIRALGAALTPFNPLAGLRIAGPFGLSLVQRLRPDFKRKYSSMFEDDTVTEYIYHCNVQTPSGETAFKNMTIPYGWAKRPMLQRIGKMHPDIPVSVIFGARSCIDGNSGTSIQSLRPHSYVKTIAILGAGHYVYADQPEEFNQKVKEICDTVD
Mdm2-MdmX inh = inhibitors of human Mdm2-MdmX association, primary screen, cell-based, luminescence, split luciferase, SaOS-2, uHTS | 330,000 compounds, 3% hits | inhibition, % at 8 µM | SaOS-2 split-luciferase Mdm2/MdmX complementation | AID 485346, 2010;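 active = inhibition of at least 50% at 8 µM in the primary screen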
Mdm2-MdmX conf = Mdm2-MdmX complex disruptors, retested hits, confirmation, luminescence, single concentration. shares compounds with Mdm2-MdmX inh. Mdm2-MdmX binding, luminescent assay. inhibition, % at 8 µM. 10,000 compounds, 55% hits; in the data active = inhibition above about 40%
FLuc counter = full-length luciferase signal inhibition, confirmation, counter-screen for Mdm2/MdmX interaction inhibitor project, cell-based, single concentration, SaOS-2; SaOS-2 full-length luciferase counterscreen, luminescence; 6,200 compounds, 77% hits; shares compounds with Mdm2-MdmX inh; inhibition, % at 8 µM;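 active = mean inhibition at 8 µM reaching about 37%, which flags the compound as non-specific, limit read from the data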;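 also: p53-null SaOS-2 cells with luciferase driven by a doxycycline-inducible promoter; compound on cells about two nights before reading with doxycycline added after day one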
Starred values were filed as active, the others as inactive; / = no result given; ! = a repeat was not active. Only some compounds are listed: those with a hit (about 4% of all), similar ones and a draw of the others.

SMILES	CHOP UPR activ	Granule exo inh	UPR XBP1 act	ABHD5-PLIN5 inh	Mdm2-MdmX inh	Mdm2-MdmX conf	FLuc counter
CCOC(=O)c1c(C)nc2sc(C(=O)Nc3ccccc3)c(N)c2c1-c1ccc(OC)cc1	8	13	4	-5	59*	35	/
O=C1[C@H]2[C@@H](c3ccc(F)cc3)N3C(=O)N(c4ccc(Br)cc4)C(=O)[C@@]3(Cc3ccc(Cl)cc3)[C@H]2C(=O)N1C1CCCCC1	4	16	0	5	85*	94*	28
O=C(NC(=S)NCc1ccccc1)C1CCCCC1	3	1	0	-3	42	/	/
COc1ccc(CNC(=O)C/C(C)=N/NC(=O)COc2ccc(C)cc2Br)cc1	-1	8	8	-9	57*	9	/
CC(C)[C@H](N)c1nnc2n1N=C(c1ccc(Cl)cc1)CS2	0	-5	1	2	-18	/	/
c1nc(CCO[C@H]2CCCCO2)cc2cc3c(cc12)OCO3	-6	0	-9	-4	56*	35	/
N#CCn1nnc(-c2ccc3c(c2)OCO3)n1	-3	0	-2	-6	8	/	/
N#Cc1ccc(C23CC4(C2)[C@H](CN(Cc2ccc(C(F)(F)F)cc2)[C@@H]4c2ccccc2)C3c2ccc(Cl)nc2)cc1 (stereo not given in full)	-2	/	0	/	16	/	/
COc1cc(SC)ccc1C(=O)Nc1c(C)cccc1C	2	-2	-3	1	-2	/	/
CCc1nnc(NC(=O)CSc2nnc3c(C)cc4c(C)ccc(C)c4n23)s1	1	-2	-2	11	60*	65*	58*
CCN(CC)CCN(Cc1cc2ccc(C)c(C)c2[nH]c1=O)C(=S)NCc1ccco1	-1	-2	-2	12	88*	54*	82*
Cc1ccc(SCC(=O)OCC(=O)NCCCc2ccccc2)cc1	1	3	1	1	5	/	/
COc1cc2nc(SCC(=O)c3ccc(Br)cc3)n3nc(C)nc3c2cc1OC	0	0	-2	4	65*	19	/
CC(C)(C)c1ccc(C(=O)CC(=O)c2cc(Cl)ccc2O)cc1	15	-4	11	-4	37	/	/
CCN1CCN(Cc2ccc(NC(=O)c3ccc(C)c(NC(=O)N4CCNC4=O)c3)cc2C(F)(F)F)CC1	-2	-10	-1	5	59*	40*!	83*
Cc1ccc(COc2cccc(/C=N/NC(=O)c3nnn(-c4nonc4N)c3C)c2)cc1	7	-5	-4	4	56*	-13	/
COC(=O)Nc1ccc(S(=O)(=O)N2CCCc3cccc(O)c32)cc1	0	-3	1	10	55*	52*	63*
O=C(NCCCn1ccnc1)/C(=C\c1cccnc1)NC(=O)c1ccco1	0	-1	0	0	-18	/	/
Cc1cccc(Nc2c(-c3ccc(O)cc3)nc3ncccn23)c1	-1	-2	4	5	13	/	/
COc1ccc(C2=Nn3c(nnc3-c3ccccc3OC)SC2)cc1OC1CCOC1 (stereo not given)	-2	8	16	-3	71*	73*	95*
CCOC(=O)C1CCCN(C(c2ccccn2)c2c(C)[nH]c3ccccc23)C1 (stereo not given)	3	-2	2	-3	53*	4	/
Cc1cc(/C=N/Nc2nc(N)ncc2[N+](=O)[O-])c(C)n1-c1ccccc1F	-10	/	-8	/	74*	84*	50*
COc1ccc(/C=C2\SC(=S)N(CCCC(=O)N3CCCCC3CCO)C2=O)cc1 (stereo not given)	-4	-1	-6	5	64*	22	/
Cn1c(NC2CCCCC2)cc(=O)n(C)c1=O	0	-10	-3	-15	26	/	/
COc1ccc(/C=N/NC(=O)c2ccco2)cc1COc1ccc(F)cc1	7	-2	-3	0	16	/	/
SMILES	CHOP UPR activ	Granule exo inh	UPR XBP1 act	ABHD5-PLIN5 inh	Mdm2-MdmX inh	Mdm2-MdmX conf	FLuc counter
CCc1ccc(S(=O)(=O)/N=C2\C=C(Nc3cccc(C(=O)O)c3)C(=O)c3ccccc32)cc1	4	23	0	-5	31	/	/
Oc1ccc(Br)cc1-c1nc2cnccn2c1NC1CCCC1	-2	2	-1	-2	79*	57*	20
Cc1nc(NC(=O)c2cccc(-c3cc4ccccc4oc3=O)c2)ccc1Br	3	-4	7	-2	25	/	/
CCOc1ccc([N+](=O)[O-])c(N)c1	2	-4	0	-3	18	/	/
CCc1cc2c(SCC(=O)N(CC)c3c(N)n(Cc4ccccc4)c(=O)[nH]c3=O)ncnc2s1	-2	5	-1	3	-12	/	/
COC(=O)/C(=C\Nc1ccc(Cl)cc1Cl)NC(=O)c1ccc(OC)cc1	2	2	0	4	52*	43*	70*
COc1ccc(-c2cc(C(=O)NNC3=NCCC3)c3c(C)nn(-c4ccccc4)c3n2)cc1	0	2	7	2	69*	56*	34
CCOC(=O)C1=C(CC)Nc2ccccc2N=C1NC(=O)Nc1ccc(Cl)c(Cl)c1	6	13	5	-4	94*	80*	39*
COc1ccc(NC(=O)c2cc(-c3cc(Cl)ccc3O)n[nH]2)c(OC)c1	2	10	1	-7	69*	3	/
CCN(CC)S(=O)(=O)c1cc(NS(=O)(=O)c2ccc(Cl)c(C(=O)O)c2)ccc1C	1	-7	-1	0	-30	/	/
CC1(C(=O)NCC2CC2)Cc2c(-c3cccc(C(N)=O)c3)ccnc2O1 (stereo not given)	/	11	/	7	/	/	/
CCOc1ccccc1C1CC(=O)Nc2cc3c(cc21)OCO3 (stereo not given)	-3	4	4	3	40	/	/
Cc1cc(C)cc(-n2c(SC(C)C(=O)NCc3ccc4c(c3)OCO4)nc3ccccc3c2=O)c1 (stereo not given)	0	-4	-2	-6	7	/	/
Cc1noc(C)c1S(=O)(=O)Nc1ccc(C(C)C)cc1	1	-4	-2	-1	34	/	/
